pIC50: −log10 of the molar value.
How the values were obtained:
HT-29 [1] = experiment: Inhibition of TNFalpha-induced NF-kappaB activation expressed in human HT-29 cells coexpressing hrGFP at 400 uM after 24 hrs by propidium iodide staining-based flow cytometric analysis relative to control; assay type: cell-based
How it was run: (§1)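 HT-29 cells stably expressing NF-κB-driven hrGFP given compound (DMSO <0.5%) for 2 h at the maximum non-cytotoxic concentration, then TNF-α at 3 ng/mL final for 18–24 h. Cells trypsinised and stained with propidium iodide; 5000 events gated on FSC/SSC. The %GFP-positive among PI-excluding live cells is normalised to TNF-α/DMSO control, ± SD.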

[2] = Cytotoxicity against human HT-29 cells expressing NF-kappaB-hrGFP assessed as highest non-cytotoxic dose for 100% cell survival after 24 hrs by MTT assay; assay type: cell-based; settings: read-out: Activity
How it was run: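 HT-29 cells stably carrying pNF-κB-hrGFP, seeded at 0.5 × 10^6/mL in DMEM with 10% FBS, grown 24 h at 37 °C, 5% CO2. Compounds added in DMSO (<0.5% v/v final) at 12.5–400 µM for 24 h. Viability by MTT reduction (2 h), formazan dissolved in DMSO/glycine buffer, read at 560 nm.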

HT-29 [3] = experiment: Inhibition of NF-kappaB activation expressed in human HT-29 cells assessed as inhibition of TNFalpha-stimulated IL8 release at 400 uM after 24 hrs by flow cytometric analysis relative to control; assay type: cell-based
How it was run: (§2)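 Reporter HT-29-NF-κB-hrGFP cells pretreated 2 h with compound (DMSO <0.5%) at the highest concentration with 100% survival, then stimulated with TNF-α (3 ng/mL final) for 18–24 h at 37 °C. IL-8 in clarified supernatant measured by flow cytometric bead assay (500 events). Expressed as % of TNF-α/DMSO control ± SD; thalidomide as reference.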

[4] = Cytotoxicity against mouse […] cells after 48 hrs by MTT assay; assay type: cell-based
How it was run: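 J774 macrophages in DMEM (4 mM L-glutamine, 10% heat-inactivated FBS) were seeded at 1 × 10^5 cells/well and grown for 48 h at 37 °C, 5% CO2. They were then exposed to compounds at 25–400 µM for 48 h. MTT (0.1 mg/mL final) was added for 3 h, formazan was dissolved in DMSO/glycine buffer pH 10.5, and absorbance was read at 560 nm to give an IC50.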

HT-29 [5] = experiment: Pro-inflammatory activity in NFkappaB-GFP transfected human HT-29 cells at 25 to 400 uM after 24 hrs by propidium iodide staining-based flow cytometric analysis; assay type: ADME, cell-based; settings: ht-29, 24 h
How it was run: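 Reporter HT-29-NF-κB-hrGFP cells given compound alone, without TNF-α, for 18–24 h at 37 °C after the same 2 h pre-incubation. GFP-positive live (propidium iodide-excluding) cells counted by flow cytometry; IL-8 in supernatant measured by bead-based flow cytometry.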

Mus musculus = experiment: Analgesic activity in albino mouse assessed as inhibition of acetic acid-induced abdominal constriction at 100 umol/kg, po administered 1 hr before acetic acid challenge measured after 60 mins relative to control; assay type: functional; settings: Abdomen
How it was run: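 Albino mice of both sexes (18–23 g) were dosed orally as a suspension in 5% arabic gum in saline, with vehicle controls. After 1 h they received 0.6% acetic acid ip (0.1 mL/10 g). Constrictions were counted for 20 min starting 10 min after injection. Data are % inhibition vs vehicle, mean ± SEM, Student t-test.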

Rattus norvegicus = experiment: Antiinflammatory activity in albino rat assessed as inhibition of carrageenan-induced paw edema at 100 umol/kg, po administered 1 hr before carrageenan challenge measured after 3 hrs by plethysmometric analysis relative to control; assay type: functional
How it was run: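 Albino rats of both sexes (150–200 g) were dosed orally as a suspension in 1% Tween 80 in saline, with vehicle controls. After 1 h, 0.1 mL 1% carrageenan or saline was injected subplantar. Paw volume was read by glass plethysmometer at 3 h. Edema = carrageenan-paw minus saline-paw volume; % inhibition vs vehicle; Student t-test.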

Glycine max = experiment: Inhibition of soybean lipoxygenase using arachidonic acid as substrate at 50 uM
How it was run: (§3)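 Soybean 15-lipoxygenase kit assay, arachidonic acid substrate, H2O2 as lipoxygenating agent in 0.1 M Tris-HCl pH 7.4. Single-point screen at 50 µM. IC50 found by varying concentration over 10–100 µM. Quercetin at 4 µM as positive control; duplicate means; Student t-test.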

[6] = Inhibition of soybean lipoxygenase using arachidonic acid as substrate; set-up: species or system Glycine max; how it was run: as §3
[7] = Induction of NO release in 0.1 M Tris-HCl and 0.1 mM DTPA at pH 8.3 measured for 20 mins in presence of cysteine; assay type: physicochemical; settings: buffer, pH 8.3, 20 min
How it was run: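 Electrochemical NO detection with an ISO-NOP sensor. Compounds in DMSO added to 0.1 M Tris-HCl, 0.1 mM DTPA at pH 7.4 or 8.3. Cysteine (300 or 100 µM) added and NO recorded for 20 min at 25 or 37 °C; compound:Cys ratio 1:1 at 25 °C, with 3:1 and 37 °C runs also made.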

HT-29 [8] = experiment: Inhibition of TNFalpha-induced NF-kappaB activation expressed in human HT-29 cells coexpressing hrGFP at 100 uM after 24 hrs by propidium iodide staining-based flow cytometric analysis relative to control; assay type: cell-based; how it was run: as §1
HT-29 [9] = experiment: Inhibition of NF-kappaB activation expressed in human HT-29 cells assessed as inhibition of TNFalpha-stimulated IL8 release at 100 uM after 24 hrs by flow cytometric analysis relative to control; assay type: cell-based; how it was run: as §2

Row | SMILES | NF-kappaB activity (GFP-positive cells), % of TNF-alpha control (HT-29 [1]) | MNTC at 24 h [2] | inhibition (HT-29 [3]) | pIC50 [4] | Activity (HT-29 [5]) | inhibition in vivo at 100 µmol/kg (Mus musculus) | inhibition in vivo at 100 µmol/kg (Rattus norvegicus) | inhibition (Glycine max) | pIC50 [6] | Activity [7] | NF-kappaB activity (% of TNF-alpha control) (HT-29 [8]) | inhibition (HT-29 [9])
1 | Cc1nc2ccccn2c1C(=O)N/N=C/c1ccc2no[n+]([O-])c2c1 | 104% | 400 µM | 76% | < 3.40 | Non-toxic |  |  |  |  |  |  | 
2 | COc1ccc(/C=N/NC(=O)c2no[n+]([O-])c2C)cc1OC | 120% | 400 µM | 68% | < 3.40 | Non-toxic | 17% | 4% | 0% |  |  |  | 
3 | O=C(N/N=C/c1ccc2no[n+]([O-])c2c1)c1ccc2c(c1)OCO2 | 87% | 400 µM | 64% | 3.85 | Non-toxic |  |  | 55% | 4.30 | 0 nM/min |  | 
4 | Cc1c(C(=O)N/N=C/c2ccco2)no[n+]1[O-] |  | 100 µM |  | < 3.40 | Non-toxic |  |  | 0% |  |  | 99% | 82%
5 | Cc1c(C(=O)N/N=C/c2c(-c3ccccc3)no[n+]2[O-])no[n+]1[O-] |  | 100 µM |  | < 3.40 | Non-toxic |  |  |  |  |  | 122% | 77%
6 | Cc1c(/C=N/NC(=O)c2no[n+]([O-])c2C)no[n+]1[O-] |  | 100 µM |  | < 3.40 | Non-toxic | 14% | 10% | 55% | 4.30 |  | 127% | 65%
7 | Cc1nc2ccccn2c1C(=O)N/N=C/c1no[n+]([O-])c1C | 120% | 400 µM | 77% | < 3.40 | Non-toxic |  |  |  |  |  |  | 
8 | Cc1c(C(=O)N/N=C/c2ccc([N+](=O)[O-])o2)no[n+]1[O-] |  | 100 µM |  | 4.02 | Non-toxic | 13% | 14% |  |  |  | 136% | 48%
9 | Cc1c(C(=O)N/N=C/c2cccs2)no[n+]1[O-] |  | 100 µM |  | < 3.40 | Non-toxic | 14% | 0% | 10% | < 4.00 |  | 122% | 75%
10 | Cc1c(C(=O)N/N=C/c2ccc([N+](=O)[O-])s2)no[n+]1[O-] |  | 100 µM |  | 4.17 | Non-toxic |  |  |  |  |  | 111% | 
11 | Cc1c(/C=N/NC(=O)c2cnn(-c3ccccc3)c2)no[n+]1[O-] (mixture of isomers) |  | 100 µM |  | 3.53 | Non-toxic |  |  | 0% |  |  | 80% | 
12 | O=C(N/N=C/c1c(-c2ccccc2)no[n+]1[O-])c1cnn(-c2ccccc2)c1 | 105% | 400 µM |  | 4.38 | Non-toxic |  |  |  |  |  |  | 
13 | O=C(N/N=C/c1ccc2no[n+]([O-])c2c1)c1cnn(-c2ccccc2)c1 |  |  |  | 4.43 | Non-toxic |  |  |  |  |  |  | 
14 | Cc1c(C(=O)N/N=C/c2ccc3c(c2)OCO3)no[n+]1[O-] |  | 100 µM |  | < 3.40 | Non-toxic |  |  |  |  |  | 97% | 98%
15 | COc1ccc(/C=N/NC(=O)c2no[n+]([O-])c2C)cc1O | 117% | 400 µM | 59% | < 3.40 | Non-toxic |  |  | 58% |  |  |  | 
16 | Cc1c(C(=O)N/N=C/c2ccc3no[n+]([O-])c3c2)no[n+]1[O-] | 121% | 400 µM | 68% | < 3.40 | Non-toxic |  |  |  |  |  |  | 
17 | Cc1c(/C=N/NC(=O)c2ccc3c(c2)OCO3)no[n+]1[O-] | 102% | 400 µM | 106% | 3.88 | Non-toxic |  |  |  |  |  |  | 
18 | Cc1c(C(=O)N/N=C/c2ccc(Br)cc2)no[n+]1[O-] |  | 100 µM |  | 3.79 | Non-toxic | 23% | 0% | 0% |  |  | 126% | 61%
19 | Cc1c(C(=O)N/N=C/c2ccc(C(F)(F)F)cc2)no[n+]1[O-] | 55% | 400 µM |  | < 3.40 | Non-toxic |  |  | 55% | 4.30 |  |  | 
20 | COc1cc(/C=N/NC(=O)c2no[n+]([O-])c2C)ccc1O |  | 100 µM |  | < 3.40 | Non-toxic |  |  | 1% |  | 0 nM/min | 149% | 77%

Reference: ChEMBL document CHEMBL1955718, “Discovery of new orally effective analgesic and anti-inflammatory hybrid furoxanyl N-acylhydrazone derivatives” (Bioorg Med Chem, 2012)
